In ChEMBL document CHEMBL1240482, “Synthesis and antiproliferative evaluation of certain indeno[1,2-c]quinoline derivatives. Part 2” (J Med Chem, 2010):

Experiments:
[1] = Cytotoxicity against human SKHep cells after 48 hrs by MTT assay; format: functional
Method in brief: (§1)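 Cells grown in DMEM with 10% FBS at 37 °C and 5% CO2, seeded at 5 × 10^3 per well and allowed 24 h before drug. Serial dilutions from DMSO stocks applied for 48 h. MTT (2 mg/mL in PBS) added for 2 h, formazan dissolved in DMSO, absorbance read at 570 nm. GI50 interpolated by linear regression from at least three points in the 20-80% range; three independent experiments.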

Detroit 551 [2] = experiment: Selectivity index, ratio of IC50 for human Detroit 551 cells to IC50 for human BT-483 cells; format: functional
[3] = Cytotoxicity against human Detroit 551 cells after 48 hrs by MTT assay; format: cell-based; method in brief: as §1
[4] = Half life in CD1 mouse at 2 mg/ kg, iv; format: ADME, organism-based; design: dose 2 mg/ kg, route intravenous; conditions: in vivo
Method in brief: (§2)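 Fasted male CD-1 (Crl.) mice, 22-24 g; single tail-vein bolus of 2.0 mg/kg in PEG400/ethanol/water (30/5/65), 10 mL/kg. Cardiac-puncture blood into K-EDTA at 0-27 h, three mice per time point; plasma analysed by LC-MS/MS after acetonitrile precipitation. Parameters calculated from mean plasma concentrations.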

[5] = target: T1, DNA topoisomerase 1 (Homo sapiens) (UniProt P11387); experiment: Inhibition of human topoisomerase 1 assessed as decrease in pBR322 mobility on agarose gel at 10 uM by electrophoresis
T1 sequence (whole entry): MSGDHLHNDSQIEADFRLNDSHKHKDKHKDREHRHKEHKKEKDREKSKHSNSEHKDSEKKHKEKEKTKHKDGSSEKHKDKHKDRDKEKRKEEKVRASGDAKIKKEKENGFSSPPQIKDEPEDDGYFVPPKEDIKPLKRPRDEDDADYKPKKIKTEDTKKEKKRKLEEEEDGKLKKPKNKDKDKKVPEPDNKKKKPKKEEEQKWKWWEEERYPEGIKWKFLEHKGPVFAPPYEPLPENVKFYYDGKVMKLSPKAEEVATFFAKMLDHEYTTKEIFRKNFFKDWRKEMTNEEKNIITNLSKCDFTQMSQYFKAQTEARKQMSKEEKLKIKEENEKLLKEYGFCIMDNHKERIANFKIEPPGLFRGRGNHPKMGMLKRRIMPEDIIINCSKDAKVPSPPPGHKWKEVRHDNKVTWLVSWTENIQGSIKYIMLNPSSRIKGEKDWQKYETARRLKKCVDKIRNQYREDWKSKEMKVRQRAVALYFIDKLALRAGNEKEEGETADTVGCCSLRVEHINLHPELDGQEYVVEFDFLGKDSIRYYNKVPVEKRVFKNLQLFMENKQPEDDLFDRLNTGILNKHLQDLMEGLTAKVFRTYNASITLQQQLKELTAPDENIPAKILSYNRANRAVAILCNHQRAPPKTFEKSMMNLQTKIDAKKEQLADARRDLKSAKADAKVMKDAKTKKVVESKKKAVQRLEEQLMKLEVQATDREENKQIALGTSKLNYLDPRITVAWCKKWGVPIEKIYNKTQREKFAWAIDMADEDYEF
Method in brief: (§3)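 Enzyme preincubated with compound before DNA addition; reaction run 30 min at 37 °C and stopped with SDS. Products resolved on 1% agarose, stained with ethidium bromide, quantified by densitometry.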

Detroit 551 [6] = experiment: Selectivity index, ratio of IC50 for human Detroit 551 cells to IC50 for human PC3 cells; format: functional
[7] = AUC (0 to infinity) in CD1 mouse at 2 mg/ kg, iv; format: ADME, organism-based; design: time infinity, dose 2 mg/ kg, route intravenous; conditions: plasma; method in brief: as §2
Detroit 551 [8] = experiment: Selectivity index, ratio of IC50 for human Detroit 551 cells to IC50 for human SKHep cells; format: functional
Mus musculus [9] = experiment: Toxicity to BALB/c mouse assessed as survival rate at 20 mg/kg, iv; format: organism-based; design: dose 20 mg/kg, route intravenous; conditions: in vivo
Method in brief: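 Balb/C athymic nude mice (6-8 weeks, ~20 g) bearing subcutaneous BT483 breast xenografts (0.5 × 10^6 cells). Treatment began at ~500 mm3 tumour volume: cosolvent formulation diluted in 5% dextrose, iv at 10 or 20 mg/kg once daily for 14 days; controls received vehicle. 3 animals per group. Survival was assessed by Kaplan-Meier analysis at study end, p < 0.05.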

Detroit 551 [10] = experiment: Selectivity index, ratio of IC50 for human Detroit 551 cells to IC50 for human A549 cells; format: functional
PC-3 = experiment: Cytotoxicity against human PC3 cells after 48 hrs by MTT assay; format: functional; conditions: PC-3, 48 h; method in brief: as §1
Homo sapiens = species: Homo sapiens; experiment: Inhibition of human topoisomerase 2 assessed as decrease in pBR322 mobility on agarose gel at 10 uM by electrophoresis; method in brief: as §3
[11] = Cell cycle arrest in human BT-483 cells assessed as accumulation at sub-G1 phase at 10 uM after 24 hrs by flow cytometry; format: functional, cell-based
Method in brief: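 BT483 cells exposed to 0, 1, 3 or 10 μM for 24 h, then stained with propidium iodide and analysed for DNA content by flow cytometry. The subdiploid (sub-G1) peak, expressed as a percentage of the whole population, is scored as apoptotic.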

Mus musculus [12] = experiment: Toxicity to BALB/c mouse assessed as change in blood urea nitrogen at 20 mg/kg, iv; format: organism-based; design: dose 20 mg/kg, route intravenous; conditions: in vivo
Method in brief: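 BALB/c mice, 3 per group, randomized by body weight (stratified). Dosed iv via tail vein at 10, 20 or 40 mg/kg in PEG 400/ethanol/water (20/20/60), once every 3 days for 2 weeks; solvent controls. Weighed throughout. After a 24 h fast, heart blood was drawn under ether; GOT, GPT, BUN and creatinine were measured on an analyzer. Liver and kidney taken for H&E.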

[13] = Clearance in CD1 mouse at 2 mg/ kg, iv; format: ADME, organism-based; design: dose 2 mg/ kg, route intravenous; conditions: in vivo; method in brief: as §2
[14] = Mean retention time in CD1 mouse at 2 mg/ kg, iv; format: ADME, organism-based; design: dose 2 mg/ kg, route intravenous; conditions: in vivo; method in brief: as §2
[15] = Cytotoxicity against human BT-483 cells after 48 hrs by MTT assay; format: functional; conditions: BT-483, 48 h; method in brief: as §1

COc1ccc2c(c1)/C(=N\OCCN1CCCC1)c1c-2c(O)nc2ccccc12
GI50 [1]: 1.24 µM | RatioGI50 (Detroit 551 [2]): 15.75 | GI50 at 48 h [3]: 12.4 µM | half-life [4]: 1.5 h | inhibition [5]: 71% | RatioGI50 (Detroit 551 [6]): 6.8 | AUC(0-inf) [7]: 172 ng·h/mL | RatioGI50 (Detroit 551 [8]): 10.03 | Activity (Mus musculus [9]): Non-toxic | RatioGI50 (Detroit 551 [10]): 13.98 | GI50 (PC-3): 1.83 µM | inhibition (Homo sapiens): 60% | Activity [11]: 88% | Activity (Mus musculus [12]): Non-toxic | clearance [13]: 193 mL/min/kg | MRT [14]: 1.1 h | GI50 [15]: 0.79 µM
